Consider 73 sequences from the array DNA melting data of Ke et al. (doi:10.1101/2024.01.08.574731).

The nature of data set [1]: melting temperature; fluorescence melt of hairpins on a sequencing array, two-state fit, raised by 9.35 °C to match UV melts. To be noted: sodium 0.088 M. In a few lines:
(§1)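 Two-state fits, bootstrapped, provided melting temperature and folding enthalpy from Cy3 fluorescence normalised to pre-quench Cy3 and to control constructs. Library hairpins with annealed Cy3 and quencher oligos were imaged on a sequenced MiSeq flow cell in 50 mM Na-HEPES pH 8.0, 25 mM NaCl, at 2.5 °C intervals up to 60 °C. Four replicates were combined with inverse-variance weighting. A 9.35 °C upward shift was applied to fitted temperatures to match UV melts.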

The nature of data set [2]: folding enthalpy; higher = less favourable; fluorescence melt of hairpins on a sequencing array, two-state fit. Conditions: sodium 0.088 M. In a few lines: as §1

For the sequence GCAATACGAAAGTAGTGC (((.(((....))).))), in data set [1], the Tm was 54.7 °C. Besides, the folding enthalpy in data set [2] was -43.8 kcal/mol.
The like results for GCAATAGAAATATTGC ((((((....)))))) were, in that order, 46.4 °C and -26.5 kcal/mol.
GCAATCCGAAAGGAATGC (((.(((....))).))): in data set [1], the Tm is 54.5 °C. Further, the folding enthalpy in data set [2] was -34.5 kcal/mol.
On the same counts, the results for GCAATCGAAAGATGCTGC ((((((....)))..))) are 51.1 °C and -28.2 kcal/mol.
The like results for GCAATCGGAAACGATCGC ((.((((....)))).)) were, in that order, 47.2 °C and -36.4 kcal/mol.
Regarding GCAATCGGAAACGGTTGC ((((.((....)).)))), in data set [1], the Tm was 55.8 °C. Moreover, the folding enthalpy in data set [2] is -43.8 kcal/mol.
GCAATGAAAATTGC (((((....))))): in data set [1], the Tm came out at 50.7 °C. The folding enthalpy in data set [2] was -22.7 kcal/mol.
For GCAATGCGAAAGCAACGC ((..(((....)))..)), the Tm in data set [1] was found to be 40.2 °C. Further, in data set [2], the folding enthalpy was -14.4 kcal/mol.
On the same counts, the results for GCAATGCGAAAGCACTGC (((.(((....))).))) are 51.6 °C and -36.8 kcal/mol.
The like results for GCAATGCGAAAGCAGCGC ((..(((....)))..)) were, in that order, 55.9 °C and -18.8 kcal/mol.
On the same counts, the results for GCAATGCGAAAGCATAGC ((.((((....)))).)) are 57.8 °C and -18.6 kcal/mol.
In the case of GCAATGCGAAAGCCATGC (((..((....))..))), in data set [1], the Tm is 37.8 °C. Further, the folding enthalpy in data set [2] is -18.3 kcal/mol.
Turning to GCAATGCGAAAGCGTAGC ((.(.((....)).).)), in data set [1], the Tm was found to be 42.7 °C. In addition, the folding enthalpy in data set [2] is -15.8 kcal/mol.
In the case of GCAATTGAAAAATTGC ((((((....)))))), the Tm in data set [1] amounted to 53.4 °C. In addition, the folding enthalpy in data set [2] is -32 kcal/mol.
As for GCAATTGGAAACAACTGC (((.(((....))).))), the Tm in data set [1] worked out at 34.8 °C. Also, in data set [2], the folding enthalpy was -26.6 kcal/mol.
Turning to GCAATTGGAAACAATCGC ((.((((....)))).)), the Tm in data set [1] was 38.8 °C. The folding enthalpy in data set [2] was -27.4 kcal/mol.
GCACAAGGAAACTCGTGC ((((.((....)).)))): the Tm in data set [1] is 43.8 °C. Moreover, in data set [2], the folding enthalpy is -31.4 kcal/mol.
As to GCACACCGAAAGGTTGC (((.(((....)))))), the Tm in data set [1] worked out at 53.6 °C. Moreover, in data set [2], the folding enthalpy was -28.6 kcal/mol.
For the sequence GCACACCGAAAGGTTTGC (((.(((....))).))), in data set [1], the Tm stood at 52.3 °C. The folding enthalpy in data set [2] is -40.7 kcal/mol.
In the case of GCACACGAAAGTGAATGC ((((((....)))..))), in data set [1], the Tm was found to be 42.8 °C. Further, the folding enthalpy in data set [2] was -23.9 kcal/mol.
On the same counts, the results for GCACACGAAAGTGCGTGC ((((((....)))..))) are 52.1 °C and -17 kcal/mol.
For the sequence GCACACGAAAGTGGTGC ((((((....))).))), in data set [1], the Tm amounted to 59.6 °C. Moreover, the folding enthalpy in data set [2] is -33 kcal/mol.
Consider GCACACGAAAGTGTGTGC ((((((....)))..))), for which the Tm in data set [1] was 68.2 °C. Moreover, the folding enthalpy in data set [2] was -18.9 kcal/mol.
As for GCACACGGAAACGTACGC ((..(((....)))..)), the Tm in data set [1] is 35.6 °C. The folding enthalpy in data set [2] was -25.2 kcal/mol.
Take GCACAGCGAAAGCACTGC (((..((....))..))): the Tm in data set [1] was 35.8 °C. The folding enthalpy in data set [2] is -11.7 kcal/mol.
As for GCACAGCGAAAGCCCTGC (((..((....))..))), in data set [1], the Tm stood at 32.1 °C. For the same sequence, the folding enthalpy in data set [2] was -8.82 kcal/mol.
On the same counts, the results for GCACAGCGAAAGCTTTGC (((.(((....))).))) are 51.8 °C and -41.2 kcal/mol.
The like results for GCACAGGGAAACCTGTAC (.(((((....))))).) were, in that order, 40.3 °C and -12.6 kcal/mol.
The like results for GCACATGGAAACATATGC (((.(((....))).))) were, in that order, 36 °C and -26 kcal/mol.
As for GCACATTCGAAAGAATGC (((..(((....)))))), the Tm in data set [1] was 33 °C. In addition, the folding enthalpy in data set [2] was -13.8 kcal/mol.
The like results for GCACCAGGAAACTAGTGC ((((.((....)).)))) were, in that order, 40.2 °C and -29.2 kcal/mol.
Turning to GCACCCCCGAAAGGGTGC (((..(((....)))))), in data set [1], the Tm was 66.6 °C. For the same sequence, the folding enthalpy in data set [2] was -30.6 kcal/mol.
On the same counts, the results for GCACCCCGAAAGGGATGC (((.(((....))).))) are 57.5 °C and -40.6 kcal/mol.
On the same counts, the results for GCACCCGAAAGGGAGTGC ((((((....)))..))) are 54 °C and -38.3 kcal/mol.
With GCACCCGAAAGGGATGC ((((((....))).))), the Tm in data set [1] was determined as 60.5 °C. Also, the folding enthalpy in data set [2] was -28.7 kcal/mol.
Turning to GCACCCGAAAGGGCTGC ((((((....))).))), the Tm in data set [1] was determined as 55.2 °C. Moreover, the folding enthalpy in data set [2] was -31.4 kcal/mol.
Take GCACCCGAAAGGGGTTGC ((((((....)))..))): in data set [1], the Tm was determined as 52.3 °C. Moreover, the folding enthalpy in data set [2] was -15.4 kcal/mol.
With GCACCCGGAAACGGGCGC ((.((((....)))).)), in data set [1], the Tm is 61.5 °C. The folding enthalpy in data set [2] was -38 kcal/mol.
For the sequence GCACCGCGAAAGCAATGC (((..((....))..))), in data set [1], the Tm came out at 27.3 °C. Also, the folding enthalpy in data set [2] was -8.2 kcal/mol.
Turning to GCACCGCGAAAGCAGGGC ((.(.((....)).).)), in data set [1], the Tm worked out at 57.5 °C. The folding enthalpy in data set [2] was -16 kcal/mol.
For GCACCGCGAAAGCCCTGC (((..((....))..))), in data set [1], the Tm was found to be 28.2 °C. For the same sequence, in data set [2], the folding enthalpy was -7.23 kcal/mol.
For the sequence GCACCGCGAAAGCCGCGC ((.(.((....)).).)), the Tm in data set [1] is 41.4 °C. For the same sequence, the folding enthalpy in data set [2] is -16.8 kcal/mol.
As to GCACCGCGAAAGCTCTGC (((..((....))..))), in data set [1], the Tm is 27.4 °C. The folding enthalpy in data set [2] is -10.9 kcal/mol.
For GCACCGCGAAAGCTGCGC ((.(.((....)).).)), the Tm in data set [1] turned out to be 47.4 °C. The folding enthalpy in data set [2] was -24.4 kcal/mol.
Turning to GCACCGGGAAACCGGTAC (.(((((....))))).), the Tm in data set [1] was found to be 41 °C. Further, the folding enthalpy in data set [2] was -14.8 kcal/mol.
Consider GCACCTCGAAAGAGATGC (((.(((....))).))), for which the Tm in data set [1] was determined as 50.6 °C. In data set [2], the folding enthalpy was -40.3 kcal/mol.
The like results for GCACCTCGAAAGAGCTGC (((.(((....))).))) were, in that order, 42.2 °C and -25.5 kcal/mol.
The like results for GCACCTGGAAACAAGTGC ((((.((....)).)))) were, in that order, 41.1 °C and -27.4 kcal/mol.
On to GCACCTGGAAACAGATGC (((.(((....))).))), for which, in data set [1], the Tm was 44 °C. The folding enthalpy in data set [2] was -28.4 kcal/mol.
The like results for GCACCTGGAAACAGGCGC ((.((((....)))).)) were, in that order, 53.5 °C and -46.8 kcal/mol.
On to GCACGCGAAAGCGAGTGC ((((((....)))..))), for which the Tm in data set [1] was 59.5 °C. In addition, the folding enthalpy in data set [2] was -21.1 kcal/mol.
On the same counts, the results for GCACGCGAAAGCGGATGC ((((((....)))..))) are 54.9 °C and -15 kcal/mol.
On the same counts, the results for GCACGCGAAAGCGGCTGC ((((((....)))..))) are 65.4 °C and -14.7 kcal/mol.
Consider GCACGCGAAAGCGTATGC ((((((....)))..))), for which the Tm in data set [1] was found to be 50.9 °C. The folding enthalpy in data set [2] was -13.3 kcal/mol.
On the same counts, the results for GCACGGACGAAAGTCTGC (((..(((....)))))) are 42.5 °C and -12.9 kcal/mol.
On the same counts, the results for GCACGGCGAAAGCCCAGC ((..(((....)))..)) are 38.4 °C and -12.2 kcal/mol.
With GCACGGCGAAAGCCTCGC ((..(((....)))..)), the Tm in data set [1] was 42 °C. For the same sequence, the folding enthalpy in data set [2] is -16.5 kcal/mol.
The like results for GCACGGCGAAAGCGGCGC ((.(.((....)).).)) were, in that order, 57 °C and -24.1 kcal/mol.
On the same counts, the results for GCACGGCGAAAGCGGGGC ((.(.((....)).).)) are 64.9 °C and -31.5 kcal/mol.
The like results for GCACGGCGAAAGCGTTGC (((..((....))..))) were, in that order, 49.3 °C and -18.5 kcal/mol.
In the case of GCACGTCGAAAGACATGC (((.(((....))).))), the Tm in data set [1] turned out to be 52.7 °C. The folding enthalpy in data set [2] was -31.7 kcal/mol.
The like results for GCACGTGGAAACGCGTGC (((((.(....).))))) were, in that order, 64.6 °C and -45.1 kcal/mol.
Take GCACGTTCGAAAGAATGC (((..(((....)))))): the Tm in data set [1] came out at 29.6 °C. The folding enthalpy in data set [2] is -16.9 kcal/mol.
On the same counts, the results for GCACTAGAAATAGTGC ((((((....)))))) are 55.4 °C and -33.6 kcal/mol.
The like results for GCACTAGCGAAAGCTTGC (((..(((....)))))) were, in that order, 38.6 °C and -12.6 kcal/mol.
Regarding GCACTAGGAAACCAGTGC (((((.(....).))))), in data set [1], the Tm was 48.3 °C. In addition, the folding enthalpy in data set [2] was -34.1 kcal/mol.
The like results for GCACTAGGAAACTGGTGC ((((.((....)).)))) were, in that order, 52.9 °C and -34.5 kcal/mol.
The like results for GCACTCGAAAGAGAATGC ((((((....)))..))) were, in that order, 35.1 °C and -24.6 kcal/mol.
On the same counts, the results for GCACTCGAAAGAGCATGC ((((((....)))..))) are 35.2 °C and -14.4 kcal/mol.
Consider GCACTCGAAAGAGGCTGC ((((((....)))..))), for which the Tm in data set [1] worked out at 53 °C. In addition, the folding enthalpy in data set [2] was -19.6 kcal/mol.
As to GCACTCGAAAGAGTATGC ((((((....)))..))), the Tm in data set [1] stood at 42.1 °C. Further, in data set [2], the folding enthalpy was -16.2 kcal/mol.
The like results for GCACTCGGAAACAAGTGC (((((.(....).))))) were, in that order, 46.3 °C and -29.3 kcal/mol.
Turning to GCACTCGGAAACGAGCGC ((.((((....)))).)), the Tm in data set [1] came out at 55.2 °C. Also, the folding enthalpy in data set [2] was -38.9 kcal/mol.
